The target in the first test is recombinant human ALR2 (Homo sapiens, UniProt P15121). Kind of test: ALR2 inhibition assay.
Details: not given
It counts as biochemical.
On to `COc1cc(/C=C/C(=O)N2CCC=CC2=O)cc(OC)c1OC` [Compound 1, 5,6-Dihydro-1-((E)-3-(3,4,5-trimethoxyphenyl)acryloyl) pyridin-2(1H)-one], for which the “ALR2 inhibitory activity (in words)” value is on record as “moderate activity”.

On to `COc1cc(C(CC(=O)N2CCC=CC2=O)c2c[nH]c3ccccc23)cc(OC)c1OC` (stereo not drawn) [Compound 2a, 1-(3-(1H-Indol-3-yl)-3-(3,4,5-trimethoxyphenyl)propanoyl)-5,6-dihydropyridin-2(1H)-one], for which the IC50 was greater than 500 µM.

For the compound `COc1cc(C(CC(=O)N2CCC=CC2=O)c2cn(C)c3ccccc23)cc(OC)c1OC` (stereo not drawn) [Compound 2b, 1-(3-(3,4,5-Trimethoxyphenyl)-3-(1-methyl-1H-indol-3-yl)propanoyl)-5,6-dihydropyridin-2(1H)-one], the IC50 came out at 100 µM.

As to `COc1cc(C(CC(=O)N2CCC=CC2=O)c2c[nH]c3ccc(I)cc23)cc(OC)c1OC` (stereo not drawn) [Compound 2f, 1-(3-(5-Iodo-1H-indol-3-yl)-3-(3,4,5-trimethoxyphenyl)propanoyl)-5,6-dihydropyridin-2(1H)-one], the IC50 was greater than 500 µM.

As to `COc1cc(C(CC(=O)N2CCC(c3c[nH]c4ccccc34)CC2=O)c2c[nH]c3ccccc23)cc(OC)c1OC` (stereo not drawn) [Compound 3a, 1-(3-(1H-Indol-3-yl)-3-(3,4,5-trimethoxyphenyl)propanoyl)-4-(1H-indol-3-yl)piperidin-2-one], the IC50 was determined as 80 µM.

As to `COc1cc(C(CC(=O)N2CCC(c3cn(C)c4ccccc34)CC2=O)c2cn(C)c3ccccc23)cc(OC)c1OC` (stereo not drawn) [Compound 3b, 1-(3-(3,4,5-Trimethoxyphenyl)-3-(1-methyl-1H-indol-3-yl)propanoyl)-4-(1-methyl-1H-indol-3-yl)piperidin-2-one], the IC50 is greater than 500 µM.

With `COc1cc(C(CC(=O)N2CCC(c3c[nH]c4ccc(I)cc34)CC2=O)c2c[nH]c3ccc(I)cc23)cc(OC)c1OC` (stereo not drawn) [Compound 3f, 1-(3-(5-Iodo-1H-indol-3-yl)-3-(3,4,5-trimethoxyphenyl)propanoyl)-4-(5-iodo-1H-indol-3-yl)piperidin-2-one], the IC50 is greater than 500 µM.

Turning to `COc1cc(C(CC(=O)O)c2c(C)[nH]c3ccccc23)cc(OC)c1OC` (stereo not drawn) [Compound 4, 3-(3,4,5-Trimethoxyphenyl)-3-(2-methyl-1H-indol-3-yl) propanoic acid], the IC50 was 72 µM.

`COC(=O)/C=C/c1cc(OC)c(OC)c(OC)c1` [Compound 5, (E)-Methyl 3-(3,4,5-trimethoxyphenyl)acrylate]: the IC50 was greater than 500 µM.

With `O=C1C=CCCN1C(=O)C=Cc1ccccc1` [Compound 12, 1-Cinnamoyl-5,6-dihydropyridin-2(1H)-one], the concentration for half-maximal inhibition (IC50) is greater than 500 µM.

As to `O=C1C=CCCN1C(=O)/C=C/c1cccc(C(F)(F)F)c1` [Compound 13, (E)-1-(3-(3-(Trifluoromethyl)phenyl)acryloyl)-5,6-dihydropyridin], the IC50 came out at 400 µM.

With `COc1ccc(OC)c(/C=C/C(=O)N2CCC=CC2=O)c1` [Compound 14, (E)-1-(3-(2,5-Dimethoxyphenyl)acryloyl)-5,6-dihydropyridin-2(1H)-one], the IC50 was greater than 500 µM.

Consider `O=C1C=CCCN1C(=O)/C=C/c1ccc2c(c1)OCO2` [Compound 16, (E)-1-(3-(Benzo[d][1,3]dioxol-5-yl)acryloyl)-5,6-dihydropyridin-2(1H)-one], for which the IC50 was greater than 500 µM.

For the compound `O=C1C=CCCN1C(=O)/C=C/c1ccc(Cl)cc1` [Compound 17, (E)-1-(3-(4-Chlorophenyl)acryloyl)-5,6-dihydropyridin-2(1H)-one], the IC50 was greater than 500 µM.

For `O=C1C=CCCN1C(=O)/C=C/c1ccc2ccccc2c1` [Compound 18, (E)-1-(3-(Naphthalen-2-yl)acryloyl)-5,6-dihydropyridin-2(1H)-one], the IC50 was 350 µM.

Turning to `O=C1C=CCCN1C(=O)/C=C/c1cccc(Oc2ccccc2)c1` [Compound 20, (E)-1-(3-(3-Phenoxyphenyl)acryloyl)-5,6-dihydropyridin-2(1H)-one], the IC50 is greater than 500 µM.

With `O=C1C=CCCN1C(=O)/C=C/c1cccs1` [Compound 22, (E)-1-(3-(Thiophen-2-yl)acryloyl)-5,6-dihydropyridin-2(1H)-one], the IC50 is greater than 500 µM.

In the case of `O=C1C=CCCN1C(=O)/C=C/C=C/c1ccc2c(c1)OCO2` [Compound 30, 1-((2E,4E)-5-(Benzo[d][1,3]dioxol-5-yl)penta-2,4-dienoyl)-5,6-dihydropyridin-2(1H)-one], the IC50 is 500 µM.

In the case of `COc1cc(/C=C/C(=O)N2CCC=C(C(O)c3ccc(F)cc3)C2=O)cc(OC)c1OC` (stereo not drawn) [Compound 32b, (E)-3-((4-Fluorophenyl)(hydroxy)methyl)-1-(3-(3,4,5-trimethoxyphenyl)acryloyl)-5,6-dihydropyridin-2(1H)-one], the IC50 was greater than 500 µM.

Take `COc1cc(/C=C/C(=O)N2CCC=C(C(O)c3ccccc3[N+](=O)[O-])C2=O)cc(OC)c1OC` (stereo not drawn) [Compound 32c, (E)-3-(Hydroxy(2-nitrophenyl)methyl)-1-(3-(3,4,5-trimethoxyphenyl)acryloyl)-5,6-dihydropyridin-2(1H)-one]: the IC50 was greater than 500 µM.

As to `COc1cc(/C=C/C(=O)N2CCC=C(C(O)c3ccc([N+](=O)[O-])cc3)C2=O)cc(OC)c1OC` (stereo not drawn) [Compound 32d, (E)-3-(Hydroxy(4-nitrophenyl)methyl)-1-(3-(3,4,5-trimethoxyphenyl)acryloyl)-5,6-dihydropyridin-2(1H)-one], the IC50 was greater than 500 µM.

Consider `COc1cc(/C=C/C(=O)N2CCC=C(C(O)c3ccc(C#N)cc3)C2=O)cc(OC)c1OC` (stereo not drawn) [Compound 32e, (E)-4-(Hydroxy(2-oxo-1-(3-(3,4,5-trimethoxyphenyl)acryloyl)-1,2,5,6-tetrahydropyridin-3-yl)methyl)benzonitrile], for which the IC50 was greater than 500 µM.

Consider `COc1cc(/C=C/C(=O)N2CCC=C(C(O)c3ccccn3)C2=O)cc(OC)c1OC` (stereo not drawn) [Compound 32f, (E)-3-(Hydroxy(pyridin-2-yl)methyl)-1-(3-(3,4,5-trimethoxyphenyl)acryloyl)-5,6-dihydropyridin-2(1H)-one], for which the IC50 was greater than 500 µM.

In the case of `COc1cc(/C=C/C(=O)N2CCC=C(C(O)c3ccc4ccccc4c3)C2=O)cc(OC)c1OC` (stereo not drawn) [Compound 32h, (E)-3-(Hydroxy(naphthalen-2-yl)methyl)-1-(3-(3,4,5-trimethoxyphenyl)acryloyl)-5,6-dihydropyridin-2(1H)-one], the 50% inhibitory concentration (IC50) is greater than 500 µM.

On to `COc1cc(/C=C/C(=O)N2CCC=C(C(O)c3ccc(C)cc3)C2=O)cc(OC)c1OC` (stereo not drawn) [Compound 32i, (E)-3-(Hydroxy(p-tolyl)methyl)-1-(3-(3,4,5-trimethoxyphenyl)acryloyl)-5,6-dihydropyridin-2(1H)-one], for which the IC50 was greater than 500 µM.

With `COc1cc(/C=C/C(=O)N2CCC=C(C(O)c3ccccc3)C2=O)cc(OC)c1OC` (stereo not drawn) [Compound 32j, (E)-3-(Hydroxy(phenyl)methyl)-1-(3-(3,4,5-trimethoxyphenyl)acryloyl)-5,6-dihydropyridin-2(1H)-one], the concentration for half-maximal inhibition (IC50) was greater than 500 µM.

For `COc1cc(/C=C/C(=O)N2CCCCC2)cc(OC)c1OC` [Compound 33, (E)-1-(Piperidin-1-yl)-3-(3,4,5-trimethoxyphenyl) prop-2-en-1-one], the IC50 is greater than 500 µM.

As for `COc1cc(/C=C/C(=O)N2CCCC2=O)cc(OC)c1OC` [Compound 34, (E)-1-(3-(3,4,5-Trimethoxyphenyl)acryloyl)pyrrolidin-2-one], the IC50 is greater than 500 µM.

Take `COc1cc(/C=C/C(=O)n2c(=O)oc3ccccc32)cc(OC)c1OC` [Compound 35, (E)-3-(3-(3,4,5-Trimethoxyphenyl)acryloyl)benzo[d]oxazol-2(3H)-one]: the IC50 was greater than 500 µM.

Still in this test, the particulars now being: Michael adducts from N-benzyl / phenyl indoles.
In the case of `COc1cc(C(CC(=O)N2CCC(c3cn(Cc4ccccc4)c4ccccc34)CC2=O)c2cn(Cc3ccccc3)c3ccccc23)cc(OC)c1OC` (stereo not drawn) [Compound 3c, 1-(3-(1-Benzyl-1H-indol-3-yl)-3-(3,4,5-trimethoxyphenyl)propanoyl)-4-(1-benzyl-1H-indol-3-yl)piperidin-2-one], the “enhancement of ALR2 inhibitory activity” value was found to be 40 folds.

As to `COc1cc(C(CC(=O)N2CCC(c3c(-c4ccccc4)[nH]c4ccccc34)CC2=O)c2c(-c3ccccc3)[nH]c3ccccc23)cc(OC)c1OC` (stereo not drawn) [Compound 3e, 1-(3-(3,4,5-Trimethoxyphenyl)-3-(2-phenyl-1H-indol-3-yl)propanoyl)-4-(2-phenyl-1H-indol-3-yl)piperidin-2-one], the “enhancement of ALR2 inhibitory activity” value was found to be 40 folds.

Staying with this test, now noted: average of four experimental values.
Regarding `O=C1C=CCCN1C(=O)/C=C/c1ccc(Br)cc1` [Compound 15, (E)-1-(3-(4-Bromophenyl)acryloyl)-5,6-dihydropyridin-2(1H)-one], the IC50 amounted to 350 µM.

In the case of `COc1cc(/C=C/C(=O)N2CCC=C(C(O)c3cccs3)C2=O)cc(OC)c1OC` (stereo not drawn) [Compound 32g, (E)-3-(Hydroxy(thiophen-2-yl)methyl)-1-(3-(3,4,5-trimethoxyphenyl)acryloyl)-5,6-dihydropyridin-2(1H)-one], the IC50 is greater than 500 µM.

The test system of a further test is human red blood cells (RBC). Kind of test: Sorbitol accumulation in RBC under high glucose conditions. It counts as cell-based. The note with it: ex vivo high glucose conditions. The procedure, abridged: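 Fasted healthy male donors' heparinised blood; RBC washed three times in isotonic saline at 4 °C, resuspended in Krebs-Ringer bicarbonate pH 7.4 (5% CO2). Duplicates incubated 3 h, 37 °C, 5% CO2, with 5.5 or 55 mM glucose, with test compound at 1.4–20 µM. Cells homogenised in 0.8 M perchloric acid, spun, supernatant adjusted to pH 3.5 with K2CO3; sorbitol measured fluorometrically.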
Regarding `COc1ccc2[nH]cc(C(CC(=O)N3CCC=CC3=O)c3cc(OC)c(OC)c(OC)c3)c2c1` (stereo not drawn) [Compound 2j, 1-(3-(5-Methoxy-1H-indol-3-yl)-3-(3,4,5-trimethoxyphenyl)propanoyl)-5,6-dihydropyridin-2(1H)-one], the “effect on sorbitol accumulation (in words)” value (shortened to “effect”) is listed as “inhibited the sorbitol accumulation”.

On to `COc1cc(C(CC(=O)N2CCC(c3cn(Cc4ccccc4)c4ccccc34)CC2=O)c2cn(Cc3ccccc3)c3ccccc23)cc(OC)c1OC` (stereo not drawn) [Compound 3c, 1-(3-(1-Benzyl-1H-indol-3-yl)-3-(3,4,5-trimethoxyphenyl)propanoyl)-4-(1-benzyl-1H-indol-3-yl)piperidin-2-one], for which the “effect” value was “inhibited the sorbitol accumulation”.

`COc1cc(C(CC(=O)N2CCC(c3c(-c4ccccc4)[nH]c4ccccc34)CC2=O)c2c(-c3ccccc3)[nH]c3ccccc23)cc(OC)c1OC` (stereo not drawn) [Compound 3e, 1-(3-(3,4,5-Trimethoxyphenyl)-3-(2-phenyl-1H-indol-3-yl)propanoyl)-4-(2-phenyl-1H-indol-3-yl)piperidin-2-one]: the “effect” value is “inhibited the sorbitol accumulation”.
